Test results reported in ChEMBL document CHEMBL1147636, “Fluorescence-labeled sphingosines as substrates of sphingosine kinases 1 and 2” (Bioorg Med Chem Lett, 2004).

How the values were obtained:
[1] = molecular target: T1, Sphingosine kinase 2 (Homo sapiens) (UniProt Q9NRA0); assay: Rate of phosphorylation of labeled sphingosine derivative by human SPHK-2 expressed in HEK293 cells relative to rate of D-sphingosine; assay type: functional, cell-based
T1 sequence (whole entry): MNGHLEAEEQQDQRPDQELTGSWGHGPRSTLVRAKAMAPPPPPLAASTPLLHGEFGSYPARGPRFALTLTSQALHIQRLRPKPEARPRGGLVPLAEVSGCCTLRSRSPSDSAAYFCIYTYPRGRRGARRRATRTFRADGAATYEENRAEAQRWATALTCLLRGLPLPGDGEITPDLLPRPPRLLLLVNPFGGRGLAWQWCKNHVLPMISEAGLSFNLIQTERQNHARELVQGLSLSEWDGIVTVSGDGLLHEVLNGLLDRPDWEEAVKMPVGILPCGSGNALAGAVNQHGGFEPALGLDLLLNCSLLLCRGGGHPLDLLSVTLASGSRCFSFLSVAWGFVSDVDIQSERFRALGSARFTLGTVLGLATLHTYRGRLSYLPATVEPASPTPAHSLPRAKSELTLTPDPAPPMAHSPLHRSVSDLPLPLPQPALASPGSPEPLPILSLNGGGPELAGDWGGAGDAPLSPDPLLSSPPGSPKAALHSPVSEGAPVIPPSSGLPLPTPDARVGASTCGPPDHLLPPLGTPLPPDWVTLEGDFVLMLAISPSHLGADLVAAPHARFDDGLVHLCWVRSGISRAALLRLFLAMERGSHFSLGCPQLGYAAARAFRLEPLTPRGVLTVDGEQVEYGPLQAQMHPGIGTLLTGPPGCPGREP
Summary of the method: (§1)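 Enzyme source was the cytoplasmic fraction of HEK-293 cells overexpressing human SPHK-1 or -2. Incubation was at 30 °C for time points up to 2 h. Lipids were extracted, separated by TLC and quantified by phosphorimaging, and rates were expressed relative to sphingosine.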

[2] = molecular target: Sphingosine kinase 1 (Homo sapiens) (UniProt Q9NYA1); assay: Rate of phosphorylation of labeled sphingosine derivative by human SPHK-1 expressed in HEK293 cells relative to rate of D-sphingosine; assay type: functional, cell-based; summary of the method: as §1
Sphingosine kinase 1 (Homo sapiens), sequence (Q9NYA1 whole entry): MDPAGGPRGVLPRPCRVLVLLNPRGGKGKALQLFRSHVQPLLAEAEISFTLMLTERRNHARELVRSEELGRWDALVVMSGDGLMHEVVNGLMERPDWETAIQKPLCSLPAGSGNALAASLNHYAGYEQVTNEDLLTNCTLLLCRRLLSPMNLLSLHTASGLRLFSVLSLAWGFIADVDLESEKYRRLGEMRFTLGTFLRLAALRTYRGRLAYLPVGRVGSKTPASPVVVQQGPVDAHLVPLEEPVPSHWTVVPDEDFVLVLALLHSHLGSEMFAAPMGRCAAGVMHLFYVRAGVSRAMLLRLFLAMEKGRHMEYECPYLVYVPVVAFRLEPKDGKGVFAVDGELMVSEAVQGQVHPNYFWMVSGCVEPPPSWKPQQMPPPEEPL

Rate [1] | Rate [2] | Structure (SMILES)
0.065 | 0.024 | N[C@@H](CO)[C@H](O)/C=C/CCCOC(=O)CCCCCCCCCc1ccc2ccc3cccc4ccc1c2c34
0.83 | 0.051 | NC(CO)[C@H](O)/C=C/CCCCCCCCCCNS(=O)(=O)c1ccc2ccc3cccc4ccc1c2c34 (some centres undefined)
1.25 | 0.83 | N[C@@H](CO)[C@H](O)/C=C/CCCCCCCCCCOC(=O)c1ccc2ccc3cccc4ccc1c2c34

Continued, compound first:

Structure (SMILES) | Rate [1] | Rate [2]
N[C@@H](CO)[C@H](O)/C=C/CCCOC(=O)CCCCCc1ccc2ccc3cccc4ccc1c2c34 | 0.83 | 0.078
CN(C)c1ccc(S(=O)(=O)NCCCCCCCCCC/C=C/C(O)C(N)CO)c2ccccc12 (single isomer, unassigned) | 0.026 | 0.063
N[C@@H](CO)[C@H](O)/C=C/CCCOC(=O)CCCc1ccc2ccc3cccc4ccc1c2c34 | 0.14 | 0.048
NC(CO)[C@H](O)/C=C/CCCCCCCCCCNc1ccc([N+](=O)[O-])c2nonc12 (single isomer, unassigned) | 0.48 | 0.5
